Measurements taken from ChEMBL document CHEMBL5678817, “FTBMT, a Novel and Selective GPR52 Agonist, Demonstrates Antipsychotic-Like and Procognitive Effects in Rodents, Revealing a Potential Therapeutic Agent for Schizophrenia” (J Pharmacol Exp Ther, 2017).
Active and inactive are the calls of the source. No cut-off for these calls is given here.

Columns and labels:
[1] = molecular target: MAO-A (amine oxidase [flavin-containing] A) (Homo sapiens, UniProt P21397); assay: Inhibition of MAO-A (unknown origin) at 10 uM relative to control
Sequence of MAO-A (amine oxidase [flavin-containing] A) (P21397 whole entry): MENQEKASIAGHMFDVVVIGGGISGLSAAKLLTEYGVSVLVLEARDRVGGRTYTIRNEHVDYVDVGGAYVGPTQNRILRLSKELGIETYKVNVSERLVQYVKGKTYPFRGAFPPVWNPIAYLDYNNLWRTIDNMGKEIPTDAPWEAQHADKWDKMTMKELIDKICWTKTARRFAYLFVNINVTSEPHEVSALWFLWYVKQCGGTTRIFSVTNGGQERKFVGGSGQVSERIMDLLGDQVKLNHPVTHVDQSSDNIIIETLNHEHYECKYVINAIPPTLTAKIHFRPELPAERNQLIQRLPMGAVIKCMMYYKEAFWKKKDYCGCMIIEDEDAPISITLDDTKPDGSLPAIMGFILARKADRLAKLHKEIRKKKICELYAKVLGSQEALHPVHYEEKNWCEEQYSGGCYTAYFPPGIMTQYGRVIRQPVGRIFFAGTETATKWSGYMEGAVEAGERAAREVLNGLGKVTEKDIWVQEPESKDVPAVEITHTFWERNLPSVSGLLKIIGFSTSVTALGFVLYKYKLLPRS
Summary of the method: (§1)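 Enzyme activity assays from the same 98-target biochemical panel. Single test concentration of 10 µM. Read-out is % inhibition of enzyme activity relative to control; negative percentages indicate activation of the enzyme.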

[2] = molecular target: Insulin receptor (Homo sapiens) (UniProt P06213); assay: Inhibition of Insulin receptor (unknown origin) at 10 uM relative to control
Summary of the method: (§2)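 Part of a 98-target external biochemical selectivity panel that used radioligand/receptor binding-type assays. Compound tested once at 10 µM. Results are reported as % inhibition versus control; negative values mean stimulation of receptor activity.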

Homo sapiens [3] = organism: Homo sapiens; assay: Inhibition of GABAB1B receptor (unknown origin) at 10 uM relative to control; summary of the method: as §2
[4] = molecular target: G protein-coupled receptor 52 (Rattus norvegicus) (UniProt A0A8I5ZQK1); assay: Agonist activity at GPR52 in rat Striatal neuron assessed as increase in NMDA-stimulated GABA release […] followed by NMDA-stimulation and measured after 20 mins by scintillation counter analysis; assay type: cell-based; conditions: filed as agonist, time 60.0 min
Sequence of G protein-coupled receptor 52 (Rattus norvegicus) (A0A8I5ZQK1 as listed by the source): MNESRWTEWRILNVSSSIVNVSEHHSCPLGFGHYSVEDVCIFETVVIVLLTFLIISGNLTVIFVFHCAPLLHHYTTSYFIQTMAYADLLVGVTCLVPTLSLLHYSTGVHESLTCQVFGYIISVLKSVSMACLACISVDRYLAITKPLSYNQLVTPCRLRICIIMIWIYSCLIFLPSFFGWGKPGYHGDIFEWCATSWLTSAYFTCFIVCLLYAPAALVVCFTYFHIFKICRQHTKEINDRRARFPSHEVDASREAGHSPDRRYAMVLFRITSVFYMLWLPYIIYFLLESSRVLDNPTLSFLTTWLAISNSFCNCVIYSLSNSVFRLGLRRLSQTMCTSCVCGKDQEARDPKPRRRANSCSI

[5] = molecular target: Gastrin/cholecystokinin type B receptor (Homo sapiens) (UniProt P32239); assay: Inhibition of CCK2 receptor (unknown origin) at 10 uM relative to control
Summary of the method: (§3)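 Single-point screen at 10 μM across receptor, ion channel and enzyme binding or activity assays. Expressed as percent inhibition versus control; negative values denote stimulation.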

[6] = molecular target: Substance-P receptor (Homo sapiens) (UniProt P25103); assay: Inhibition of Tachykinin NK1 receptor (unknown origin) at 10 uM relative to control
Sequence of Substance-P receptor (Homo sapiens) (P25103 whole entry): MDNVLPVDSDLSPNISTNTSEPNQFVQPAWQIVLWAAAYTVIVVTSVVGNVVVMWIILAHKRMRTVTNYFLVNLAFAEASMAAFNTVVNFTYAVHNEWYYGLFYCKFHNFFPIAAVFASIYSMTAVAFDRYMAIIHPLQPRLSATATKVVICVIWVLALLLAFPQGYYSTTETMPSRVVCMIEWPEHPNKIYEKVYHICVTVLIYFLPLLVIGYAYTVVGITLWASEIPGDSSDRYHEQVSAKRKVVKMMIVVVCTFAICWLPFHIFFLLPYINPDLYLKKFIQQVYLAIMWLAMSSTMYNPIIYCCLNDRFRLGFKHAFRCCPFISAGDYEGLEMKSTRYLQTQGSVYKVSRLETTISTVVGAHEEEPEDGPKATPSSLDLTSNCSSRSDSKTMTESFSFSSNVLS
Summary of the method: (§4)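 Binding and enzyme panel run by an outside contractor against receptors, ion channels and enzymes. Each assay used a single 10 μM test concentration, and results are expressed as percent inhibition. A negative value means stimulation of receptor activity or activation of enzyme activity.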

[7] = molecular target: Sodium-dependent noradrenaline transporter (Homo sapiens) (UniProt P23975); assay: Inhibition of Norepinephrine transporter (unknown origin) at 10 uM relative to control; summary of the method: as §2
[8] = molecular target: Nitric oxide synthase, inducible (Homo sapiens) (UniProt P35228); assay: Inhibition of iNOS (unknown origin) at 10 uM relative to control; summary of the method: as §4
Sequence of Nitric oxide synthase, inducible (Homo sapiens) (P35228 whole entry): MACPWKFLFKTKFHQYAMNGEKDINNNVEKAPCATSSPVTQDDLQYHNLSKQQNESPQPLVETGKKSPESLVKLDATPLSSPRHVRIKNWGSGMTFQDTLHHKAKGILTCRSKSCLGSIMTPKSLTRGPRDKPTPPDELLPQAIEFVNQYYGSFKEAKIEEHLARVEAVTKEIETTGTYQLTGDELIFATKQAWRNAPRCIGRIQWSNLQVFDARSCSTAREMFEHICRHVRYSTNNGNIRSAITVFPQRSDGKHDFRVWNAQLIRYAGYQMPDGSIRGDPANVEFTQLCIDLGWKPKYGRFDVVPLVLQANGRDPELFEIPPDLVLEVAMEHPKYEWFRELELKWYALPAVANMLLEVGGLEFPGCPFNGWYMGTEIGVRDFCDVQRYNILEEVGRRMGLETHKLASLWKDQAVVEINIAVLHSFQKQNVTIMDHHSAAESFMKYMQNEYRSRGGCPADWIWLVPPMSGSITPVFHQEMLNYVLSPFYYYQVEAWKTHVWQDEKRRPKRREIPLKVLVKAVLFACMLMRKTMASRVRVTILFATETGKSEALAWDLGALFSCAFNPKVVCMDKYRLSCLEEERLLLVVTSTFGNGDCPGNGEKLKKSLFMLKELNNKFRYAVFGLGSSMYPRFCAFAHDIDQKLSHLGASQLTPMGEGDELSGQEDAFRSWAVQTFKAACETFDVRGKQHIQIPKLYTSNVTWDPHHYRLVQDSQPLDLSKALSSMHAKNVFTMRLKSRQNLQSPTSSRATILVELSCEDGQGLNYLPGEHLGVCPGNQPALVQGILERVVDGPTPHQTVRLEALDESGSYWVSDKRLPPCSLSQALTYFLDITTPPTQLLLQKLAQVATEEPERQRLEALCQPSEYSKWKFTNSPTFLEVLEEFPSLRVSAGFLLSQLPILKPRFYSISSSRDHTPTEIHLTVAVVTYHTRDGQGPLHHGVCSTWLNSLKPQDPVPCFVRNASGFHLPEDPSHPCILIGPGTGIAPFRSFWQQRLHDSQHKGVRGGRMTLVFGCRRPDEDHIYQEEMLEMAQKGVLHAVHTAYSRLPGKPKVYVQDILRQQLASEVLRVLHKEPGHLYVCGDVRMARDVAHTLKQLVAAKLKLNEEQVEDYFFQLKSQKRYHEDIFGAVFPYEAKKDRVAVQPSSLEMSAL

[9] = molecular target: cAMP and cAMP-inhibited cGMP 3',5'-cyclic phosphodiesterase 10A (Homo sapiens) (UniProt Q9Y233); assay: Inhibition of PDE10A1 (unknown origin) at 10 uM relative to control; summary of the method: as §1
Mus musculus [10] = assay: Pro-cognitive activity in C57BL/6N mouse assessed as increase in Arc gene expression in hippocampus at 3 to 30 mg/kg, po […]; assay type: functional, organism-based; conditions: dose 3-30 mg/kg
Homo sapiens [11] = organism: Homo sapiens; assay: Inhibition of GABAB1A receptor (unknown origin) at 10 uM relative to control; summary of the method: as §2
Homo sapiens [12] = organism: Homo sapiens; assay: Inhibition of KATP (unknown origin) at 10 uM relative to control; summary of the method: as §2
[13] = molecular target: B1 bradykinin receptor (Homo sapiens) (UniProt P46663); assay: Inhibition of Bradykinin B1 receptor (unknown origin) at 10 uM relative to control; summary of the method: as §3
[14] = molecular target: Matrilysin (Homo sapiens) (UniProt P09237); assay: Inhibition of MMP7 (unknown origin) at 10 uM relative to control; summary of the method: as §1
Sequence of Matrilysin (Homo sapiens) (P09237 whole entry): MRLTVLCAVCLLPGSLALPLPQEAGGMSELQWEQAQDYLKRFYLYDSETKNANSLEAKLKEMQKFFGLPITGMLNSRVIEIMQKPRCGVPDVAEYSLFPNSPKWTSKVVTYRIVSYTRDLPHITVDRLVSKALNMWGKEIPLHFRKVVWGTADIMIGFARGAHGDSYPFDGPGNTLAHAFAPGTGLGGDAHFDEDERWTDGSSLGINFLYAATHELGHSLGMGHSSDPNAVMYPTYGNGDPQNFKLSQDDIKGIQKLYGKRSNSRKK

Homo sapiens [15] = organism: Homo sapiens; assay: Inhibition of Imidazoline I2 receptor (unknown origin) at 10 uM relative to control; summary of the method: as §2
[16] = molecular target: Vasopressin V2 receptor (Homo sapiens) (UniProt P30518); assay: Inhibition of Vasopressin V2 receptor (unknown origin) at 10 uM relative to control; summary of the method: as §4
Sequence of Vasopressin V2 receptor (Homo sapiens) (P30518 whole entry): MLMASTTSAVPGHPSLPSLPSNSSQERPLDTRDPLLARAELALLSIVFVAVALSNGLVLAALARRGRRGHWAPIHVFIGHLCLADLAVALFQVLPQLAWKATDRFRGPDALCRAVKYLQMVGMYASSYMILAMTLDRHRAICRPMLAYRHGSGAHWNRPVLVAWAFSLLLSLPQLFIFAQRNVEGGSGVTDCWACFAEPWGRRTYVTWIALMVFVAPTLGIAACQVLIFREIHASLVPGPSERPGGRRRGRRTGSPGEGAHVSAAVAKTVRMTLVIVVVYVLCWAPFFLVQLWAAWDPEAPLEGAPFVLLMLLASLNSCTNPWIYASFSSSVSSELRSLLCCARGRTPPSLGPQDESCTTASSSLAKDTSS

[17] = molecular target: Vasopressin V1a receptor (Homo sapiens) (UniProt P37288); assay: Inhibition of Vasopressin V1A receptor (unknown origin) at 10 uM relative to control; summary of the method: as §4
Mus musculus [18] = assay: Antipsychotic activity in C57BL/6N mouse assessed as increase in Arc mRNA expression at 3 to 100 mg/kg, po measured for 1 hr by qPCR analysis; assay type: functional, organism-based; conditions: dose 3-100 mg/kg
Summary of the method: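 Mice dosed orally at 3–100 mg/kg or vehicle. Tissues taken 1 h post-dose, NAc shell and striatum dissected, frozen on dry ice. IEG mRNA quantified by qPCR (absolute or ΔΔCt); n = 5–6; mean ± SEM.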

[19] = molecular target: T1, GABA-A receptor; anion channel (Homo sapiens) (UniProt P14867+P47870+P18507+P28472+P48169+Q99928+Q9UN88+P34903+O00591+O14764+Q8N1C3+P18505+P78334+P47869+P31644+Q16445); assay: Inhibition of GABAA receptor (unknown origin) at 10 uM relative to control; assay type: protein-complex assay; summary of the method: as §2
[20] = molecular target: T1, GABA-A receptor; anion channel (Homo sapiens); assay: Inhibition of GABAA receptor (unknown origin) at 10 uM in presence of flunitrazepam relative to control; assay type: protein-complex assay; summary of the method: as §2
[21] = molecular target: Polyunsaturated fatty acid 5-lipoxygenase (Homo sapiens) (UniProt P09917); assay: Inhibition of […] (unknown origin) at 10 uM relative to control; summary of the method: as §1
[22] = molecular target: G-protein coupled receptor 52 (Homo sapiens, UniProt Q9Y2T5); assay: Agonist activity at human GPR52 expressed in CHO cells assessed as increase in intracellular cAMP level incubated for 30 mins by Alphascreen assay; assay type: functional, cell-based
Summary of the method: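 CHO cells stably expressing human, mouse or rat GPR52, plus naïve CHO cells, at 10,000 cells/well. Stimulated in cAMP assay buffer for 30 min at 37 °C. Intracellular cAMP read by AlphaScreen.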

Mus musculus [23] = assay: Antipsychotic activity in wild type mouse assessed as increase in phosphorylated CREB level in striatum at 30 mg/kg, po incubated for 60 mins by ELISA analysis; assay type: functional, organism-based
Mus musculus [24] = assay: Antipsychotic activity in methamphetamine-induced hyperactivity in ICR mouse assessed as minimum effective dose administered orally; assay type: functional; conditions: route po, read-out: MED
Homo sapiens [25] = organism: Homo sapiens; assay: Inhibition of Calcium channel N-type (unknown origin) at 10 uM relative to control; summary of the method: as §3
[26] = molecular target: Kappa-type opioid receptor (Homo sapiens) (UniProt P41145); assay: Inhibition of opioid kappa receptor (unknown origin) at 10 uM relative to control; summary of the method: as §4
Sequence of Kappa-type opioid receptor (Homo sapiens) (P41145 whole entry): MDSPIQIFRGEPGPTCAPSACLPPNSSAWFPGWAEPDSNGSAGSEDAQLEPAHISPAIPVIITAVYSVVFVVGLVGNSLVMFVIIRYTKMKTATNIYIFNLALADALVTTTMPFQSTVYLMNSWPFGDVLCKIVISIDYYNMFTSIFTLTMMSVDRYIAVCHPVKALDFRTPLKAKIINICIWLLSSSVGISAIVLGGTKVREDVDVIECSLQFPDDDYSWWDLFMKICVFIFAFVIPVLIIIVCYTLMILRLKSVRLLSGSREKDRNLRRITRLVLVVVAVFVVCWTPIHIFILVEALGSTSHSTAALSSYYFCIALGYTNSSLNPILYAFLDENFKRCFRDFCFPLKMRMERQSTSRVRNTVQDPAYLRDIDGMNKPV

[27] = molecular target: Xanthine oxidase (xanthine dehydrogenase/oxidase) (Homo sapiens, UniProt P47989); assay: Inhibition of Xanthine oxidase (unknown origin) at 10 uM relative to control; summary of the method: as §4
[28] = molecular target: Glutamate [NMDA] receptor (Homo sapiens) (UniProt Q05586+Q12879+Q13224+O15399+O60391+Q14957+Q8TCU5); assay: Inhibition of Glutamate NMDA receptor (unknown origin) at 10 uM in presence of phencyclidine to control; assay type: protein-complex assay; summary of the method: as §2
[29] = molecular target: Serotonin 2 (5-HT2) receptor (Homo sapiens) (UniProt P41595+P28223+P28335); assay: Inhibition of Serotonin 5-HT2 receptor (unknown origin) at 10 uM relative to control; assay type: protein assay; summary of the method: as §2
Sequence of Serotonin 2 (5-HT2) receptor (Homo sapiens) (P28223 whole entry, looked up): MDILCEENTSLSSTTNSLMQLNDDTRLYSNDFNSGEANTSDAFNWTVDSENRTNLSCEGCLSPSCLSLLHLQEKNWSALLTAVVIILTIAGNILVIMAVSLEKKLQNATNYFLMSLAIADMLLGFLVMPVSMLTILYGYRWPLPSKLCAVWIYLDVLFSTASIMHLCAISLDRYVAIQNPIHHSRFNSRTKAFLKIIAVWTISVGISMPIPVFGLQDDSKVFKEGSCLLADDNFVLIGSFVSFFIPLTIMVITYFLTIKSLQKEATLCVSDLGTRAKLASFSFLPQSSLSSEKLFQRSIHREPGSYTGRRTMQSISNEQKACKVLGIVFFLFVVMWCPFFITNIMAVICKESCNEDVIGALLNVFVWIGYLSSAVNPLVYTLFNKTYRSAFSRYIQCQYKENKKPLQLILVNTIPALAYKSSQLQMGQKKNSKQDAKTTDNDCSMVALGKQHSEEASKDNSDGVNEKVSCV
Sequence of Serotonin 2 (5-HT2) receptor (Homo sapiens) (P28335 whole entry, looked up): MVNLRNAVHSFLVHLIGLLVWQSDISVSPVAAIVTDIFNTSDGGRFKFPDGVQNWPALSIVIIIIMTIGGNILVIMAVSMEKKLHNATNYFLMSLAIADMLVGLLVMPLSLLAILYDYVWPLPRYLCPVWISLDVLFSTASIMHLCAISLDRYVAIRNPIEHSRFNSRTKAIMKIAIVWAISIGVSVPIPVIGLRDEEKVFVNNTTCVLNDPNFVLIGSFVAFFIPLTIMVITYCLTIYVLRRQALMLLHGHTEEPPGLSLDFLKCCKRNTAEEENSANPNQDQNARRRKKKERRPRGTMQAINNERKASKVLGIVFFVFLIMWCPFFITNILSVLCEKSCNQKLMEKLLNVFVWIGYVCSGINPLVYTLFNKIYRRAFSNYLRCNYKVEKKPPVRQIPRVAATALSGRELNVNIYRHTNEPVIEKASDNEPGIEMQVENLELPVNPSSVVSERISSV
Sequence of Serotonin 2 (5-HT2) receptor (Homo sapiens) (P41595 whole entry, looked up): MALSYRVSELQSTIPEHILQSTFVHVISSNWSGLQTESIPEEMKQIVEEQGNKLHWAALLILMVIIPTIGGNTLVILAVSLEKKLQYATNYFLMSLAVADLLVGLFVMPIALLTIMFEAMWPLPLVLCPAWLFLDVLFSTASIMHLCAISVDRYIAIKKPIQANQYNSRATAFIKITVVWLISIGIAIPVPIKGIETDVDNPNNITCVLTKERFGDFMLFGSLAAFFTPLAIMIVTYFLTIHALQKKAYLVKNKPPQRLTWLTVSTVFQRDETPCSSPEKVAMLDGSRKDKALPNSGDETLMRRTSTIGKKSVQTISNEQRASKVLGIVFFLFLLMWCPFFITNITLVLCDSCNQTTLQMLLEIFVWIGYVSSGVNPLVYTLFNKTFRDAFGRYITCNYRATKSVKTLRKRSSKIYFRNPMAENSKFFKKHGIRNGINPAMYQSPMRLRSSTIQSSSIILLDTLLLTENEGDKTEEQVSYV

Homo sapiens [30] = organism: Homo sapiens; assay: Inhibition of Glutamate kainate receptor (unknown origin) at 10 uM relative to control; summary of the method: as §2

`Cc1cc(-n2nc(Cc3cc(F)cc(C(F)(F)F)c3)nc2C)ccc1C(N)=O` [TP-024] was tested, and the inhibition at 10 µM [1] was 6%, the inhibition [2] was -9% and the inhibition (Homo sapiens [3]) was 2%. The Activity [4] was “Active”, the inhibition [5] was 0% and the inhibition [6] was 4%. The inhibition [7] was 10%, the inhibition [8] was 7% and the inhibition [9] was 0%. The Activity (Mus musculus [10]) was “Active”, the inhibition (Homo sapiens [11]) was 5% and the inhibition (Homo sapiens [12]) was -1%. It also gave an inhibition [13] of -5%, an inhibition [14] of 0% and an inhibition (Homo sapiens [15]) of 6%. For the same molecule, the inhibition [16] was -1%, the inhibition [17] was 14% and the Activity (Mus musculus [18]) was “Active”. It also gave an inhibition [19] of 2%, an inhibition [20] of 6% and an inhibition [21] of -5%. For the same molecule, the EC50 [22] was 0.0933 µM, the Activity (Mus musculus [23]) was “Active” and the minimal effective dose (Mus musculus [24]) was 10 mg/kg. It also gave an inhibition (Homo sapiens [25]) of -9%, an inhibition [26] of -9% and an inhibition at 10 µM [27] of 10%. For the same molecule, the inhibition [28] was 4%, the inhibition [29] was 14% and the inhibition (Homo sapiens [30]) was 2%.
